From PubChem
TRPML3 agonist = agonists of human TRPML3 channel; HEK293 TRPML3-YFP, Fluo-8 calcium fluorescence; 100% = the carbachol control signal; Q8TDD5; AID 1448; activation, % at 3 µM; 220,000 compounds, 0.29% hits;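 active = activation above its plate's cutoff, the mean activation of the plate's test wells plus 3 SD, cut at about 12% in these data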;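 note: 0% = DMSO only wells and 100% = carbachol wells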
Target sequence (Q8TDD5 whole entry, looked up): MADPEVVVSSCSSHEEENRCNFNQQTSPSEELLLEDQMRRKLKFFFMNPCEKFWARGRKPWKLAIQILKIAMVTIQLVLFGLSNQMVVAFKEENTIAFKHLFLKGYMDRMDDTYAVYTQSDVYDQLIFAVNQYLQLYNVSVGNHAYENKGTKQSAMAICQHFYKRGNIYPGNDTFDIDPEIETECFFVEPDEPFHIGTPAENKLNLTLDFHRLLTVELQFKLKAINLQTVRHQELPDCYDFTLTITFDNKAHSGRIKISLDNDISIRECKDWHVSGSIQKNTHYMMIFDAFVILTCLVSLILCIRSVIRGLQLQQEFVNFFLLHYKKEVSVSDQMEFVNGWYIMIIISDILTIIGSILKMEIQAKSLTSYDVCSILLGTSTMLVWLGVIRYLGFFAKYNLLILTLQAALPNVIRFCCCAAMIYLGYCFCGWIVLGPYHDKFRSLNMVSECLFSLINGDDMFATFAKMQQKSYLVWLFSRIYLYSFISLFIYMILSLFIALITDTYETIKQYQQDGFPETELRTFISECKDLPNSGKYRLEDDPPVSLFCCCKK
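Test system: HEK293 cells stably carrying human TRPML3-YFP; Doses: single dose, 3 µM final nominal compound, 0.3% DMSO final; Schedule: dye loading 1 h 37 °C then 30 min ambient, 125 s read; Technique: Fluo-8 calcium fluorescence; Benchmarks: high control carbachol 87 µM, low control DMSO.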
CRFBP-R2 block = CRF-BP/CRF-R2 complex antagonism | HEK293 CRF-R2/CRF-BP, CRF-induced calcium fluorescence | inhibition, % at 11.8 µM | 350,000 compounds, 0.59% hits | AID 588475;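 active = inhibition of the ligand-induced calcium signal above about 50% at the single tested concentration, limit read from the data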
GPR7 antag = antagonists of human GPR7 (neuropeptides B/W receptor 1); GPR7-expressing cells, fluorescence antagonist assay; inhibition, % at 4.4 µM; 290,000 compounds, 1.1% hits; in the data active = inhibition above about 16%, passing the limit was not always enough;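 note: cells stimulated with the agonist NPW; 0% = agonist with vehicle and 100% = vehicle without agonist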
zfTRPN1 agonist = zebrafish TRPN1 (NompC) channel agonism. activation, % at 3 µM. 220,000 compounds, 0.18% hits. AID 1424. HEK293 zebrafish TRPN1-YFP, Fluo-8 calcium fluorescence; 100% = response to 87 µM carbachol;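 active = activation above its plate's cutoff, the mean activation of test wells on that plate plus 3 SD, cut at about 19% in these data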;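 note: 0% = DMSO alone and 100% = 87 µM carbachol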
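Material: zebrafish TRPN1-YFP in HEK293 cells; Doses: single test compound dose, 3 µM nominal, 0.3% DMSO; Timing: dye loading 1 h at 37 °C, then 30 min room temperature; Technique: intracellular calcium fluorescence with Fluo-8; Benchmarks: high carbachol 87 µM, low DMSO alone.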
CRFR2-BP ag = agonists of human CRF-binding protein/CRF-R2 receptor complex. AID 588473. activation, % at 13.2 µM. 350,000 compounds, 0.46% hits. HEK293 CRF-R2/CRF-BP, calcium dye fluorescence (FLIPR); percent of saturating CRF peptide response;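 active = activation of at least 50%, plus an integration ratio under a set limit after plate pattern correction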;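 note: plate controls were neutral control wells without compound for no effect and CRF at EC100 for full effect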
* hit, by the source's call; nt = no result shown. A selection: hits, their analogues and other compounds. The true share with any hit is near 2%.

SMILES	TRPML3 agonist	CRFBP-R2 block	GPR7 antag	zfTRPN1 agonist	CRFR2-BP ag
N#C/C(=N\Nc1ccc(Cl)cc1)C(=O)c1ccccc1	4	83*	1	12	44
Cc1cccc(CN2CCC(N3CC(C)OC(C)C3)CC2)c1 (configuration not stated)	nt	22	3	nt	2
Cc1ncc([N+](=O)[O-])n1CC(=O)Nc1ccc(Br)cc1	nt	-3	6	nt	4
O=C(CNC(=O)C(c1ccccc1)c1ccccc1)N/N=C/c1cccnc1	0	-9	20*	-1	-1
Cc1ccc(-c2nnc(SCC(=O)N3CCN(c4ccccc4)CC3)o2)cc1	0	88*	9	-1	-1
COc1cccc(NC(=O)CN(C)C(=O)c2cc(C)on2)c1	nt	8	nt	nt	0
COc1cc(S(C)=O)ccc1-c1nc2ncccc2[nH]1 (configuration not stated)	nt	-9	nt	nt	-2
Cc1nnc(NC(=O)c2sc3nc(-c4cccs4)cc(C(F)(F)F)c3c2N)s1	3	-243	5	7	213*
COc1ccc(CCNC(=O)COC(=O)c2ccccc2NCCO)cc1OC	nt	-4	nt	nt	0
CCn1c(CNC(=O)c2ccccc2F)cc2cc(C)ccc21	nt	0	0	nt	1
Cc1cc(Cl)ccc1OC(C)C(=O)Nc1ccccc1N1CCOCC1 (configuration not stated)	177*	-146	4	46*	110*
O=C1C=C(c2ccccc2)C(c2ccccc2)C1O (configuration not stated)	nt	-75	nt	nt	77*
Cc1noc(/C=C/Nc2ccc(F)cc2F)c1[N+](=O)[O-]	1	-7	1	0	3
N/C(=N\OC(=O)COc1ccc(Br)cc1Cl)c1cccnc1	0	8	-6	-1	0
CC(C)(C)c1cc(OC(=O)C2CCCC2)ccc1O	nt	-23	-2	nt	8
N/C(=N\OCC(=O)Nc1ccccc1)c1nonc1N	0	69*	-3	0	-4
O=C(c1ccc2c(c1)OCO2)N1CCC(Cc2ccccc2)CC1	-1	-1	19*	-1	-1
CCOc1ccc(NC(=O)Nc2cc(C)ccc2F)cc1	0	66*	1	-1	-2
CCO[C@@H]1OC(C(N)=O)=C[C@H](C(C)(C)C)[C@H]1CCCO	nt	109*	nt	nt	1
Cc1ccc(C(=O)N2CCN(C(=O)CN3CCOCC3)C2)cc1	1	78*	7	2	-4
O=C(c1ccc(C(F)(F)F)cc1)C1CCCN(Cc2cccn2-c2ncccn2)C1 (configuration not stated)	1	-17	8	0	3
Cc1nn(-c2ccccc2)c(Cl)c1/C=N/Nc1ccc(S(=O)(=O)Nc2ccccc2C(=O)O)cc1[N+](=O)[O-]	1	74*	-16	-1	-1
Cc1ccc(-n2[nH]c(C)c(/C=N/Nc3ccc([N+](=O)[O-])cc3[N+](=O)[O-])c2=O)cc1	0	112*	4	-1	28
Nc1ccc2c3c(cccc13)CC2	20*	4	1	42*	3
CCN(CC)CCCNc1ccc2ncn3c4ccc(O)cc4c(=O)c1c23	nt	-245	nt	nt	215*
SMILES	TRPML3 agonist	CRFBP-R2 block	GPR7 antag	zfTRPN1 agonist	CRFR2-BP ag
CN(CCOC(=O)c1ccc2c(c1)OCCO2)Cc1ccccc1	0	6	20*	0	0
FC(F)(F)c1cnc(NNC(=S)Nc2ccccc2Cl)c(Cl)c1	17*	19	-3	29*	89*
COCCn1cnc2c(c1=O)c1nc3ccccc3nc1n2/N=C/c1cccc(OC)c1	-1	57*	-18	0	-1
O=C(C(c1ccccc1)c1ccccc1)N1CCN(CCN2C(=O)c3cccc4cccc(c34)C2=O)CC1	0	52*	-14	0	-2
N#CCc1ccc(NS(=O)(=O)c2cccs2)cc1	0	112*	1	1	0
CCN(C[C@H]1N[C@@](C)(C(=O)OC)[C@H]2C(=O)N(C)C(=O)[C@@H]12)S(=O)(=O)c1ccc(OC)cc1	nt	-11	nt	nt	-1
CC(C)CSC1=NSC2=NC(=O)/C(=C\c3cccs3)C(=N)N12	2	75*	-2	1	70*
CN(Cc1ccccc1)C(=O)CCC1CCN(S(C)(=O)=O)CC1	nt	-7	-1	nt	1
CCOC(=O)C1(Cc2ccccc2C)CCCN(C(=O)CSC)C1 (configuration not stated)	nt	14	-7	nt	1
Cc1c(Cc2ccccc2)c(=O)oc2cc(OC(C)C(=O)NCC3CCC(C(=O)O)CC3)c(Cl)cc12 (configuration not stated)	nt	0	-5	nt	0
O=C(O)CCCCCN1C(=O)/C(=C\c2ccc(-c3ccc(Cl)cc3)o2)SC1=S	1	-82	-9	1	114*
O=[N+]([O-])c1ccc2c([N+](=O)[O-])ccc3c2c1CC3	nt	-20	nt	nt	4
CC(=O)Nc1ccc(S(=O)(=O)N2CCN(C(=O)CCC3CCCC3)CC2)cc1	1	7	20*	4	-1
CN(C)c1ccc(/C(=N\O)c2ccccc2)cc1	0	61*	23	-1	0
COc1ccc(OC(C)C(=O)Nc2ccc([N+](=O)[O-])cc2)cc1 (configuration not stated)	-1	38	20	2	0
O=C(CCc1ccccc1)Nc1c(F)cccc1F	1	52*	-14	-1	-2
CCOc1ccc(Oc2cc(N)cc([N+](=O)[O-])c2)cc1	1	-11	-5	-2	-2
CC1(C)CC(N2CCN(c3ccccc3)CC2)=CC(=[N+]2CCCC2)C1	0	-2	6	1	3
COc1ccc(Cl)cc1NC(=O)c1cccc([N+](=O)[O-])c1O	nt	83*	nt	nt	32
CC(C)(C)c1ccc(C(=O)CS(=O)(=O)c2ccccc2)cc1	0	77*	-13	-1	4
CCCN1C(=O)/C(=C/c2c(NCCCOC(C)C)nc3c(C)cccn3c2=O)SC1=S	1	-233	-8	3	191*
CCOC(=O)C1=C(CC)Nc2ccccc2N/C1=N\S(=O)(=O)c1ccccc1OC	nt	-5	nt	nt	-2
CN(Cc1nc(-c2cccnc2)no1)S(=O)(=O)c1ccccc1	1	-1	-1	1	0
COc1ccc2nc(/N=C/c3c(C)[nH]n(-c4ccc(C)cc4C)c3=O)sc2c1	0	15	4	-1	65*
